In PMC9078286 (RSC Advances, 2018):

Type: in vivo, Sprague-Dawley rats
Settings: for T max / half-life: Normal rats, oral Gandi capsule 80 mg kg^-1, plasma, n = 6, mean ± SD; for concentration at 2 h / half-life: male, Sprague-Dawley, rat, plasma, po; for concentration at 2 h: 80 mg kg^-1 Gandi capsule; for half-life: 80 mg/kg, T 1/2 z
How it was run: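 Diabetes was induced by a single ip STZ dose of 45 mg kg−1 in citrate buffer (0.1 mol L−1, pH 4.5), with blood glucose >16.7 mmol L−1 after 1 week; rats were dosed on day 10. Rats were fasted 12 h, then given capsule contents in 0.3% CMC-Na orally; n = 6/group. Plasma was sampled 0–48 h, precipitated with IS in methanol and analysed by positive-ion LC-MS/MS; results are mean ± SD, compared by t-test.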

SMILES	T max	concentration at 2 h	half-life	Time after oral administration in which the compound can be detected in plasma (oral Gandi capsule, rat plasma, quick elimination phase)
O=C(O)[C@H]1O[C@@H](Oc2cc3oc(-c4ccccc4)cc(=O)c3c(O)c2O)[C@H](O)[C@@H](O)[C@@H]1O [Baicalin, baicalin]	1.50 ± 1.40 h	723 ng/mL	9.45 ± 2.87 h	–
COC(=O)C1=CO[C@@H](O[C@@H]2O[C@H](CO)[C@@H](O)[C@H](O)[C@H]2O)[C@@H]2[C@@H](C)[C@@H](O)C[C@H]12 [Loganin, loganin]	1.25 ± 0.35 h	42.6 ng/mL	0.46 ± 0.38 h	≤ 2.5 h
COc1c(O)cc(O)c2c(=O)cc(-c3ccccc3)oc12 [Wogonin, wogonin]	–	54.9 ng/mL	1.52 ± 0.25 h	–
